Converted amounts (≈) assume the structure as drawn.
Legend:
Plasmodium falciparum [1] = test: In vitro antimalarial activity against chloroquine-resistant Plasmodium falciparum W2 (Indochina); type: functional, organism-based
Method in brief: (§1)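 Semiautomated microdilution over a 64-fold dilution range, with DMSO stock diluted in medium with 10% plasma. Parasites at 0.5% parasitemia and 1.5% hematocrit, 37°C under 5% O2/5% CO2/90% N2 for 24 h. Tritiated hypoxanthine added for a further 18–20 h and incorporation read by scintillation. IC50 from nonlinear regression of concentration–response curves.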

Plasmodium falciparum [2] = test: In vitro antimalarial activity against mefloquine-resistant Plasmodium falciparum D6 (Sierra Leone); type: functional, organism-based; method in brief: as §1
Plasmodium berghei [3] = test: Antimalarial activity against Plasmodium berghei infected mice (Mus musculus) at 20 mg/kg dose; n=5; type: functional
Method in brief: (§2)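 Mice infected intraperitoneally on day 0 with 5.98×10^5 P. berghei-parasitized cells. A single subcutaneous dose in peanut oil was given on day 3, at 640, 320, 160, 80, 40 or 20 mg/kg. Blood films were taken on day 6, then every 7 days to day 60. Mice surviving 60 days counted as cured. Activity meant survival over twice that of infected untreated controls.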

Plasmodium berghei [4] = test: Antimalarial activity against Plasmodium berghei infected mice (Mus musculus) at 640 mg/kg dose; n=5; type: functional; method in brief: as §2
Plasmodium berghei [5] = test: Antimalarial activity against Plasmodium berghei infected mice (Mus musculus) at 40 mg/kg dose; n=5; type: functional; method in brief: as §2
Plasmodium berghei [6] = test: Antimalarial activity against Plasmodium berghei infected mice (Mus musculus) at 320 mg/kg dose; active in 2 of 5; type: functional; method in brief: as §2
Plasmodium berghei [7] = test: Antimalarial activity against Plasmodium berghei infected mice (Mus musculus) at 160 mg/kg dose; active in 2 of 5; type: functional; method in brief: as §2
Plasmodium berghei [8] = test: Antimalarial activity against Plasmodium berghei infected mice (Mus musculus) at 80 mg/kg dose;n=5; type: functional; method in brief: as §2
Plasmodium berghei [9] = test: Antimalarial activity against Plasmodium berghei infected mice (Mus musculus) at 160 mg/kg dose; n=5; type: functional; method in brief: as §2
Plasmodium berghei [10] = test: Antimalarial activity against Plasmodium berghei infected mice (Mus musculus) at 320 mg/kg dose; n=5; type: functional; method in brief: as §2

Row | Compound | IC50 (Plasmodium falciparum [1]) [ng/mL] | IC50 (Plasmodium falciparum [2]) [ng/mL] | No. of mice cured (Plasmodium berghei [3]) | No. of mice cured (Plasmodium berghei [4]) | No. of mice cured (Plasmodium berghei [5]) | No. of mice cured (Plasmodium berghei [6]) | No. of mice cured (Plasmodium berghei [7]) | No. of mice cured (Plasmodium berghei [8]) | No. of mice cured (Plasmodium berghei [9]) | No. of mice cured (Plasmodium berghei [10])
1 | C[C@@H]1CC[C@H]2[C@@H](C)CO[C@@H]3OC4(C)CC[C@@H]1[C@]32O4 (single isomer, unassigned) | 250 (≈ 991 nM) | 250 (≈ 991 nM) |  |  |  |  |  |  |  | 
2 | C[C@@H]1CC[C@H]2[C@@H](C)C(O)O[C@@H]3OC4(C)CC[C@@H]1[C@]32OO4 (single isomer, unassigned) | 0.04 (≈ 0.141 nM) | 0.11 (≈ 0.387 nM) |  |  |  |  |  |  |  | 
3 | C[C@@H]1CC[C@H]2[C@@H](C)CO[C@@H]3OC4(C)CC[C@@H]1[C@]32OO4 (single isomer, unassigned) [DEOXOARTEMISININ] | 0.15 (≈ 0.559 nM) | 0.58 (≈ 2.16 nM) | 0 | 5 | 0 | 2 | 0 | 0 |  | 
4 | C[C@@H]1CC[C@H]2[C@@H](C)C(=O)O[C@@H]3O[C@@]4(C)CC[C@@H]1[C@]32OO4 [ARTEMISININ] | 1.21 (≈ 4.29 nM) | 2.33 (≈ 8.25 nM) | 0 | 5 | 0 |  |  | 0 | 0 | 0
5 | CCO[C@H]1O[C@@H]2O[C@@]3(C)CC[C@H]4[C@H](C)CC[C@@H]([C@H]1C)[C@@]24OO3 [ARTEMOTIL] | 0.16 (≈ 0.512 nM) | 0.87 (≈ 2.78 nM) |  |  |  |  |  |  |  | 

Reference: ChEMBL document CHEMBL1125082, “Synthesis and antimalarial activity of (+)-deoxoartemisinin” (J Med Chem, 1990)
